According to publication PMC12415690 (RSC Advances, 2025):
Values after ≈ are worked out from the molar mass of the structure shown. Read-outs that look alike come from different tables or passages of the source.

Legend:
[1] = test system: Mycobacterium tuberculosis; details: cited from earlier work
M.tb H37Rv = details: cited from earlier work
[2] = test system: dormant M. tuberculosis H37Ra; details: cited from earlier work
[3] = test system: M. tuberculosis H37Rv strain (ATCC 27294); assay: Antitubercular activity, microplate Alamar Blue assay; type: cell-based; details: Mycobacterium tuberculosis, ATCC27294|H37RV, read-out: MIC μM
S. aureus (ATCC 23235) = assay: Antibacterial zone of inhibition; type: cell-based; details: Staphylococcus aureus, ATCC23235, read-out: Zone of inhibition in mm, S. aureus (ATCC 23235)
Method in brief: (§1)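 Sterilised nutrient agar, […], was seeded with 18–24 h bacterial subcultures, mixed and poured into Petri dishes. Once the agar set, 6 mm wells were cut with a sterile cork borer and filled with test compound dissolved in DMSO at 100 μg mL−1. Plates were incubated at 37 °C for 24–48 h, and inhibition zones around each well were measured in mm. Ciprofloxacin was the reference standard.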

B. subtilis (ATCC 6051) = assay: Antibacterial zone of inhibition; type: cell-based, Bacillus subtilis; details: 100 μg mL^−1; for zone of inhibition at 100 µg/mL: Bacillus subtilis, ATCC6051, read-out: Zone of inhibition in mm, B. subtilis (ATCC 6051), Gram positive
Method in brief: as §1

E. coli (ATCC 25922) = assay: Antibacterial zone of inhibition; type: cell-based; details: Escherichia coli, ATCC25922, read-out: Zone of inhibition in mm, E. coli (ATCC 25922)
Method in brief: as §1

[4] = test system: P. aeruginosa (ATCC 27853); assay: Antibacterial zone of inhibition; type: cell-based; details: Pseudomonas aeruginosa, ATCC27853, read-out: Zone of inhibition in mm, P. aeruginosa (ATCC 27853)
Method in brief: as §1

SMILES	MIC [3]	zone of inhibition at 100 µg/mL (S. aureus (ATCC 23235))	zone of inhibition at 100 µg/mL (B. subtilis (ATCC 6051))	zone of inhibition at 100 µg/mL (E. coli (ATCC 25922))	zone of inhibition at 100 µg/mL [4]	other results
O=[N+]([O-])c1ccc(-c2csc(N/N=C/C=C(\Cl)c3ccc(Cl)cc3)n2)cc1 [2-((E)-2-((Z)-3-chloro-3-(4-chlorophenyl)allylidene)hydrazinyl)-4-(4-nitrophenyl)thiazole]	–	–	–	–	–	MIC ([1]; (E)-2-(2-allylidenehydrazinyl)thiazole derivatives): 6.5 µg/mL
Cc1csc(C(C)(O)c2nnc(Nc3cccc(Br)n3)s2)n1 (stereo not drawn) [1-(5-((6-bromopyridin-2-yl)amino)-1,3,4-thiadiazol-2-yl)-1-(4-methylthiazol-2-yl)ethanol]	–	–	–	–	–	MIC ([1]; thiazole-thiadiazole hybrids): 1 µM
CCOC(=O)c1nc(-c2ccc(C#N)cc2)sc1C1CCCCC1 [ethyl 2-(4-cyanophenyl)-5-cyclohexylthiazole-4-carboxylate]	–	–	–	–	–	MIC (M.tb H37Rv; H37Rv strain): 2.1 µg/mL; inhibition against dormant M. tuberculosis H37Ra [2]: 91%
CCOC(=O)c1sc(N/N=C/c2c(-c3ccc(F)cc3)nc3ncccn23)nc1C [Compound K3, Ethyl(E)-2-(2-((2-(4-fluorophenyl)imidazo[1,2-a]pyrimidin-3-yl)methylene)hydrazineyl)-4-methylthiazole-5-carboxylate]	3.77 µM (≈ 1.6 µg/mL)	17 mm	13 mm	20 mm	11 mm	Cytotoxicity in VERO cells (VERO cell lines): non-toxic profiles
CCOC(=O)c1sc(N/N=C/c2c(-c3ccc(OC)cc3)nc3ncccn23)nc1C [Compound K2, Ethyl(E)-2-(2-((2-(4-methoxyphenyl)imidazo[1,2-a]pyrimidin-3-yl)methylene)hydrazineyl)-4-methylthiazole-5-carboxylate]	3.66 µM (≈ 1.6 µg/mL)	15 mm	15 to 20 mm	18 mm	18 mm	Zone of inhibition in mm, B. subtilis (ATCC 6051) (B. subtilis (ATCC 6051); Gram positive): 15 mm; Cytotoxicity in VERO cells (VERO cell lines): non-toxic profiles
CCOC(=O)c1sc(N/N=C/c2ccccc2O)nc1C [(E)-ethyl 2-(2-(2-hydroxybenzylidene)hydrazinyl-4-methylthiazole-5-carboxylate]	–	–	–	–	–	MIC (M.tb H37Rv; M.tb H37Rv): 25 µM
CCOC(=O)c1sc(N/N=C(\C)c2ccccn2)nc1C [(E)-ethyl 4-methyl-(2-(1-(pyridin-2-yl)ethylidene)hydrazinyl)thiazole-5-carboxylate]	–	–	–	–	–	MIC (M.tb H37Rv; M.tb H37Rv): 12.5 µM
CCOC(=O)c1cnc(N/N=C/c2c(-c3ccccc3)nc3ncccn23)s1 [Compound K14, Ethyl(E)-2-(2-((2-phenylimidazo[1,2-a]pyrimidin-3-yl)methylene)hydrazineyl)thiazole-5-carboxylate]	31.9 µM (≈ 12.5 µg/mL)	15 mm	14 mm	12 mm	15 mm	–
